Data taken from ChEMBL document CHEMBL4028864 (J Med Chem, 2017).
Converted amounts (≈) assume the structure as drawn. The source made the active and inactive calls. The calls are words filed in the database; no cut-off is given here.

Legend:
[1] = Thermodynamic aqueous solubility of the compound at pH 7.4 after 3 hrs by UV absorbance based assay; format: physicochemical; conditions: read-out: Therm_solubility
Method in brief: (§1)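 A 20 mM DMSO stock was diluted 1:100 into pH 7.4 PBS, then shaken at 250 rpm for 3 or 24 h at 22.5 ± 2.5 °C. The mixture was filtered and the filtrate diluted with acetonitrile/universal buffer. Absorbance was read at 310 nm against a 6.25–200 μM calibration curve, in triplicate.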

[2] = Thermodynamic aqueous solubility of the compound at pH 7.4 after 24 hrs by UV absorbance based assay; format: physicochemical; conditions: read-out: Therm_solubility; method in brief: as §1
[3] = molecular target: Tyrosine-protein kinase JAK2 (Homo sapiens, UniProt O60674); assay: Binding affinity to N-terminal His tagged human recombinant JAK2 (1014 to 1132 residues) expressed in Escherichia coli after 60 to 90 mins by LC/MS analysis; conditions: read-out: Kd(app)
Chain of Tyrosine-protein kinase JAK2 (O60674 whole entry, the tested form may be a part): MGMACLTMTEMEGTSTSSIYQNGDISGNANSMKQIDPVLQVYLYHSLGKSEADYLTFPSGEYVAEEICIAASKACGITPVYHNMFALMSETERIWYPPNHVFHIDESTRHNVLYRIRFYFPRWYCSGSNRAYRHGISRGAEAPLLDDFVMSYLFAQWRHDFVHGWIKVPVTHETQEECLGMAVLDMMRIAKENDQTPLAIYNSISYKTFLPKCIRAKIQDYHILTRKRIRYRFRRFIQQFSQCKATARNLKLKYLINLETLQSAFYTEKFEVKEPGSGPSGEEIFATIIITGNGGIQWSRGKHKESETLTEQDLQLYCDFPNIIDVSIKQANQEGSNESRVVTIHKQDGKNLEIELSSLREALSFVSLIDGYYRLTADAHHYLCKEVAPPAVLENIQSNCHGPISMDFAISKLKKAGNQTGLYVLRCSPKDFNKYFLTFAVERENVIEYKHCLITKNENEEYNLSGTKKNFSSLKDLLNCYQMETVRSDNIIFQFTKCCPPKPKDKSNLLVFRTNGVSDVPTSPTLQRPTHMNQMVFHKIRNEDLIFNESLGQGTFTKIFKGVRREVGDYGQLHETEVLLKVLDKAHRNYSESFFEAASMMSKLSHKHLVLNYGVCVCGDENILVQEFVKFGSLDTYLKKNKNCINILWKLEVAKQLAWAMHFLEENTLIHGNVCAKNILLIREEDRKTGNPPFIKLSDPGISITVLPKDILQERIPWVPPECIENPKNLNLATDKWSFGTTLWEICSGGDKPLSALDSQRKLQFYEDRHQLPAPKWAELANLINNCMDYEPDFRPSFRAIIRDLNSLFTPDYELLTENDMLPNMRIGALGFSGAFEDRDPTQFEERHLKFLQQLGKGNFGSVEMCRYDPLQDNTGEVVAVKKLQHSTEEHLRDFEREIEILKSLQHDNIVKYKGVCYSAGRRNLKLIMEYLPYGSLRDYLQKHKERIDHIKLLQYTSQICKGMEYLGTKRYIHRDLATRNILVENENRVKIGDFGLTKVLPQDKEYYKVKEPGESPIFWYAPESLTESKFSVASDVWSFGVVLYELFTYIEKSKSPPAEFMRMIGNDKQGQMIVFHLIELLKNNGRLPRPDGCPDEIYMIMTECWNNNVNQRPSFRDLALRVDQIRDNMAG

[4] = molecular target: Tyrosine-protein kinase JAK1 (Homo sapiens, UniProt P23458); assay: Inhibition of human JAK1 using poly[Glu:Tyr] as substrate in presence of [gamma-33P]-ATP
Chain of Tyrosine-protein kinase JAK1 (P23458 whole entry): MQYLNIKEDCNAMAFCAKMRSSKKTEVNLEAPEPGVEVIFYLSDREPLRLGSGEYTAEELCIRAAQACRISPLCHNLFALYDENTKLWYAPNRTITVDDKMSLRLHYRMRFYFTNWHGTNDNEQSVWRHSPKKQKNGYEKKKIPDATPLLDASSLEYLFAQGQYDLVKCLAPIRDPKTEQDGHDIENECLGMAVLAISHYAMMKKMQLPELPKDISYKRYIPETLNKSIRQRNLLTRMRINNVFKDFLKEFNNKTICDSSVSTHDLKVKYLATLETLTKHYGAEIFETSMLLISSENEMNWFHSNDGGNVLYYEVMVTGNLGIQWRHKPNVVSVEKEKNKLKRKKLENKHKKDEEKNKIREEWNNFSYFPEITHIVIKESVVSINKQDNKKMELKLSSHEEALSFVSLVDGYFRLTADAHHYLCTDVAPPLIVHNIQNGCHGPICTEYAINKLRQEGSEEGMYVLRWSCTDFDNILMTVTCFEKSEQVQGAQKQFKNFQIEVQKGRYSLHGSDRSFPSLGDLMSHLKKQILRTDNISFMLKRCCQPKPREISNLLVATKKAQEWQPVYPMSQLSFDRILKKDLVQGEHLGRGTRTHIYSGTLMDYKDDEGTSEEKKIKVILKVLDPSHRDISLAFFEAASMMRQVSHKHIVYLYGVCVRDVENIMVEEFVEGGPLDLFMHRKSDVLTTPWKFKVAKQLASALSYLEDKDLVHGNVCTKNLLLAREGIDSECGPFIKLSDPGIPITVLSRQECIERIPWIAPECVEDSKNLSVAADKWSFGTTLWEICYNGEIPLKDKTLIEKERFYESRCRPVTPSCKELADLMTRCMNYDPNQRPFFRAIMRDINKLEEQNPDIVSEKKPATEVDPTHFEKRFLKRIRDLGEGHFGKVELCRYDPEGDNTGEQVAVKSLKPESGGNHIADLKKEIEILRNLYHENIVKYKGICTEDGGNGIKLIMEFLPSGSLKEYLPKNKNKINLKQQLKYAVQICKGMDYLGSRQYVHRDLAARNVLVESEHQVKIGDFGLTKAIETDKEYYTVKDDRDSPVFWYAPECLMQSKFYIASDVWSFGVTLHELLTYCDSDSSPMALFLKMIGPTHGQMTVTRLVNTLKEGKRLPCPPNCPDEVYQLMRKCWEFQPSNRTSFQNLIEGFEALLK
Method in brief: (§2)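 Kinase inhibition was tested by radiometric "Hotspot" profiling at a contract laboratory with 10 μM ATP.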

[5] = molecular target: T1, Tyrosine-protein kinase JAK3 (Homo sapiens, UniProt P52333); assay: Inhibition of human JAK3 using GEEEEYFELVKKKK as substrate in presence of [gamma-33P]-ATP; method in brief: as §2
T1 sequence (P52333 whole entry): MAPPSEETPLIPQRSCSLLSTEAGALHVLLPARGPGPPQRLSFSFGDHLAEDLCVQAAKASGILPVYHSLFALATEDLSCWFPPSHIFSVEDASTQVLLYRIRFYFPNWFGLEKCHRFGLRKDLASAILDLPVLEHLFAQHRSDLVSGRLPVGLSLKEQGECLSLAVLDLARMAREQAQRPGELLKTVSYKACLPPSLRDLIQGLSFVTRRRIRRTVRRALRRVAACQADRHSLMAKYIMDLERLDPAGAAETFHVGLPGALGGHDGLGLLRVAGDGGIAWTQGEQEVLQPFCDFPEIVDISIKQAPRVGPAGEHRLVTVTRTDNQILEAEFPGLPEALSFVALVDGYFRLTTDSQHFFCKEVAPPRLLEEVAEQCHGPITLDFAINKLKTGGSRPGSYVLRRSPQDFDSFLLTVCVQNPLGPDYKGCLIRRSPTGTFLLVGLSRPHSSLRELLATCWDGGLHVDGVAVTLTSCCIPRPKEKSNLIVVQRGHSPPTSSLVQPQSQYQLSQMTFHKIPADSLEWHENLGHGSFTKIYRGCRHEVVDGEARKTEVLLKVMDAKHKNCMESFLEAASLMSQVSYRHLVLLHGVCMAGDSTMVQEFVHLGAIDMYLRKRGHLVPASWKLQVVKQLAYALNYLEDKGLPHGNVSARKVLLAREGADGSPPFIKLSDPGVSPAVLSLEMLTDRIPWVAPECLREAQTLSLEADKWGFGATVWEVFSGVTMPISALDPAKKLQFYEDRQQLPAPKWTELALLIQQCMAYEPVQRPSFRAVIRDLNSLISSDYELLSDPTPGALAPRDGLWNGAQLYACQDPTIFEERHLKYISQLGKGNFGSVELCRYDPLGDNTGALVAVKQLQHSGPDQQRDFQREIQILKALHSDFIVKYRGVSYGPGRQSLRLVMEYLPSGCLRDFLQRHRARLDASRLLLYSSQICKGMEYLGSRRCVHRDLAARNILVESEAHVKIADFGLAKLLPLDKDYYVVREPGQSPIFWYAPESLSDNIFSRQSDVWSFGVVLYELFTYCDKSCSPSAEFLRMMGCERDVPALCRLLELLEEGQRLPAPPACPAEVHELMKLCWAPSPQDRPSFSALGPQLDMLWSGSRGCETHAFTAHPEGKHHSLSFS

[6] = molecular target: Non-receptor tyrosine-protein kinase TYK2 (Homo sapiens, UniProt P29597); assay: Inhibition of wild type human TYK2 (V877 to C1187 residues) expressed in mammalian cells assessed as residual activity at 1 uM by KINOMEscan assay relative to control; format: cell-based
Chain of Non-receptor tyrosine-protein kinase TYK2 (P29597 whole entry, the tested form may be a part): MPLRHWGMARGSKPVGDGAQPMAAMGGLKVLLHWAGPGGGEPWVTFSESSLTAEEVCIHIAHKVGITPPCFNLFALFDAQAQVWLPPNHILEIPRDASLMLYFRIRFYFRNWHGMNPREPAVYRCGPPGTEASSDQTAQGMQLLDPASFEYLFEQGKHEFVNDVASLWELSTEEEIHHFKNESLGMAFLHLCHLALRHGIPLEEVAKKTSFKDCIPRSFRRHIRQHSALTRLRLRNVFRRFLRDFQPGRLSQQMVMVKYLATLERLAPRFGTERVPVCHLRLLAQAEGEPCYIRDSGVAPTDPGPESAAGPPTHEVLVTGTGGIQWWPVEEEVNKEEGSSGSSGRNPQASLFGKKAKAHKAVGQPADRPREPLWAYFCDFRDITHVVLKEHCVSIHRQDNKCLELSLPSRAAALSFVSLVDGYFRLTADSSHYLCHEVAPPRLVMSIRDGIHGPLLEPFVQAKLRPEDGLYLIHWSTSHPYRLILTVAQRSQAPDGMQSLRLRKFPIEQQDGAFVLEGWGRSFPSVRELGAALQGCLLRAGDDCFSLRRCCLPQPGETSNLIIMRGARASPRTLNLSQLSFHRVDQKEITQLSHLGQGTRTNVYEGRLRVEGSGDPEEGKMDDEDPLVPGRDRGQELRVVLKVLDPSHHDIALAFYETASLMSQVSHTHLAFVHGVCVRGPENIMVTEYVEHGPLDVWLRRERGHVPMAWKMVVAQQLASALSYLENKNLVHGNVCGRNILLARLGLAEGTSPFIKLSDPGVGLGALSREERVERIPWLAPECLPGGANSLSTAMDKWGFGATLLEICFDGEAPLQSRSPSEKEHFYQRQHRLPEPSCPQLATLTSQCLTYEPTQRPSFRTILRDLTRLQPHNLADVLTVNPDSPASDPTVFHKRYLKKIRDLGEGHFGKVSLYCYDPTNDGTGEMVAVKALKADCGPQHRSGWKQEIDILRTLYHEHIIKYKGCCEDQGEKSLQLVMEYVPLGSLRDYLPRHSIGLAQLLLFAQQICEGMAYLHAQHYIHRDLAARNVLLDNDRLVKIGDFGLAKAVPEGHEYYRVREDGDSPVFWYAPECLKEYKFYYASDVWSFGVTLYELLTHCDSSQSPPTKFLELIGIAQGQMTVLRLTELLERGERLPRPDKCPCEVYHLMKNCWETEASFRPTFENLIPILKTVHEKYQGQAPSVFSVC

[7] = molecular target: Histone deacetylase 4 (Homo sapiens) (UniProt P56524); assay: Inhibition of N-terminal GST tagged/C-terminal His tagged human recombinant HDAC4 (627 to 1084 residues) expressed in Baculovirus infected insect cells in presence of ATP; conditions: concentration not given here
Method in brief: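 HDAC enzyme inhibition was run by a contract laboratory.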

[8] = test system: MDA-MB-231; assay: cells; format: functional, cell-based; conditions: Homo sapiens, MDA-MB-231, 72 h
[9] = test system: HL-60; assay: Antiproliferative activity against human HL60 cells; format: functional, cell-based
[10] = cells; format: functional, cell-based; conditions: Homo sapiens, NKYS, 48 h
[11] = Cmax in Wistar rat at 5 mg/kg, po administered via gavage by LC-MS/MS analysis; format: ADME, organism-based; parameters: dose 5 mg/kg, route oral; conditions: in vivo
Method in brief: (§3)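 Wistar rats given a single 5 mg/kg oral dose. Plasma concentration–time profiles were plotted as mean ± SEM and sampled through 24 h postdose.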

[12] = Oral bioavailability in Wistar rat at 5 mg/kg administered via gavage by LC-MS/MS analysis; format: ADME, organism-based; conditions: in vivo; method in brief: as §3
[13] = molecular target: Protein deacetylase HDAC6 (Homo sapiens) (UniProt Q9UBN7); assay: Inhibition of HDAC6 in human MOLM14 cells assessed as increase in acetylated tubulin level up to 3 uM after 16 hrs by immunoblotting analysis; format: cell-based
Chain of Protein deacetylase HDAC6 (Homo sapiens) (Q9UBN7 whole entry): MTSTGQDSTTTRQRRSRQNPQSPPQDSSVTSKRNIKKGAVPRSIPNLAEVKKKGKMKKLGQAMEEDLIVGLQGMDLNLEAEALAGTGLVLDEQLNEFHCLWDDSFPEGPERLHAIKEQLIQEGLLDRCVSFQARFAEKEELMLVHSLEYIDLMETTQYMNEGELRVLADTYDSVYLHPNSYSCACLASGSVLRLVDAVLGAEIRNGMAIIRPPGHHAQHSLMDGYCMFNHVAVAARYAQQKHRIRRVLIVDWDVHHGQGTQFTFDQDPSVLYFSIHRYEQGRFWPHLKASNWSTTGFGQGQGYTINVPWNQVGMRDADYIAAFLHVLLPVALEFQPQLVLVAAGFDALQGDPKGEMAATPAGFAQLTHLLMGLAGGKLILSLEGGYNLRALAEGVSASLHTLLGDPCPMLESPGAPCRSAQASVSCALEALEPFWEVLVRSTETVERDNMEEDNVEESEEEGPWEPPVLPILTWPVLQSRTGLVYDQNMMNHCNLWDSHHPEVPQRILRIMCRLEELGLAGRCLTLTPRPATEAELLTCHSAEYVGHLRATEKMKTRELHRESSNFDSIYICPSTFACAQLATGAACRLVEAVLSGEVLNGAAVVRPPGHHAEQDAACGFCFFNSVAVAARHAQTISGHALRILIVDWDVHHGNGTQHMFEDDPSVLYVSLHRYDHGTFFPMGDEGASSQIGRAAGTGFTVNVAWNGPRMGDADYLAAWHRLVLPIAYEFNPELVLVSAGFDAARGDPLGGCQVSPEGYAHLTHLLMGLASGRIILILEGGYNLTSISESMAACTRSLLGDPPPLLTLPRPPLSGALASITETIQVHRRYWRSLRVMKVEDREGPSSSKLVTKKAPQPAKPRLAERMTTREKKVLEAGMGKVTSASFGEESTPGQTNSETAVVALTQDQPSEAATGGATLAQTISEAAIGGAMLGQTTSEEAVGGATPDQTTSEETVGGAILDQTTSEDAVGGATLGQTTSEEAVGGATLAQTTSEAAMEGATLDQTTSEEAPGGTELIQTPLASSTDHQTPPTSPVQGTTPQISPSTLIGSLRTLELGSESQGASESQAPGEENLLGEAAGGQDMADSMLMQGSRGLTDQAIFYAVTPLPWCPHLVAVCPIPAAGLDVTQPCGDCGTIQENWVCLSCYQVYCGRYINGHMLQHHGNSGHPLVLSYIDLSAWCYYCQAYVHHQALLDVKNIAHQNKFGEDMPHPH
Method in brief: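 KMS-12-BM and MOLM-14 cells were treated for 16 h and then lysed. Acetylated tubulin was detected by immunoblotting, and membranes were reprobed for total tubulin as loading control.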

[14] = test system: KMS-12-BM; assay: Induction of apoptosis in human KMS-12-BM cells assessed as increase in cleaved PARP level at 1 to 6 uM after 24 hrs by immunoblotting analysis; format: functional, cell-based
Method in brief: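 KMS-12-BM and MOLM-14 cells were treated for 24 h and then lysed. Cleaved PARP was detected by immunoblotting.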

[15] = test system: Plasma; assay: Drug uptake in Wistar rat plasma at 5 mg/kg, po administered via gavage or 1 mg/kg, iv after 4 to 24 hrs by LC-MS/MS analysis; format: ADME, organism-based; conditions: in vivo
Method in brief: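 Wistar rats dosed once at 5 mg/kg po or 1 mg/kg iv. Plasma levels were followed as mean ± SEM over 24 h postdose and checked against the limit of quantitation at each time point.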

Question: For `O=C(CCCCCCn1cc(-c2ncnc3[nH]ccc23)cn1)NO`, which solubility thermodynamic at 3 h [1] is on record?
Answer: 66.2 µg/mL (≈ 202 µM)

Question: What about the solubility thermodynamic at 24 h [2] of the same compound?
Answer: > 73 µg/mL

Question: What about the Kd [3] of the same compound?
Answer: 5000 nM

Question: And the IC50 [4]?
Answer: 17 nM

Question: What about the IC50 [5] of the same compound?
Answer: 569 nM

Question: And the Activity [6]?
Answer: 3.3%

Question: What about the inhibition [7] of the same compound?
Answer: 23%

Question: And the IC50 [8]?
Answer: 790 nM

Question: What about the IC50 [9] of the same compound?
Answer: 7360 nM

Question: And the IC50 [10]?
Answer: 450 nM

Question: What about the Cmax [11] of the same compound?
Answer: 15.9 ng/mL

Question: And the bioavailability [12]?
Answer: 1.4%

Question: What about the inhibition [13] of the same compound?
Answer: Active

Question: What about the Activity [14] of the same compound?
Answer: Dose-dependent effect

Question: And the Drug uptake [15]?
Answer: Not Active
